Blank lines part the entries; values can stand above or below the compound they belong to.
Tests used:
[1] = target: Aldo-keto reductase family 1 member B1 (Rattus norvegicus) (UniProt P07943); experiment: Compound was evaluated for irreversible inhibition of Rat Lens Aldose reductase (RLAR) at 10e-4 M
Procedure, shortened: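 Each purified reductase was desalted into 0.1 M phosphate (pH 7.4) to remove glycerol and 2-mercaptoethanol. Enzyme (ca. 0.3 unit/mL) was exposed to inhibitor or buffer alone for 15 min at room temperature. A 400 µL aliquot was then desalted into pH 7.0 phosphate with 10 mM 2-mercaptoethanol, and BSA was added. The eluate was kept on ice, and residual activity was read from NADPH loss at 340 nm with DL-glyceraldehyde. Runs were at least triplicate and averaged.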

[2] = target: Aldo-keto reductase family 1 member B1 (Rattus norvegicus, UniProt P07943); experiment: Compound was evaluated for the inhibition of Rat Lens Aldose reductase (RLAR)
Procedure, shortened: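 Purified rat lens aldose reductase and rat kidney aldehyde reductase, each homogeneous on SDS-PAGE. The 1.0 mL assay held equal enzyme units in 0.10 M Na,K phosphate (pH 6.2), 0.3 mM NADPH, 10 mM DL-glyceraldehyde and inhibitor. The NADPH decrease at 340 nm was followed over 4 min, with no-substrate absorbance controls. IC50 is given as mean ± SD.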

[3] = target: Aldo-keto reductase family 1 member B1 (Rattus norvegicus) (UniProt P07943); experiment: Protection by the compound of irreversible inhibition of Rat Lens Aldose reductase by [5-(2-Iodo-acetyl)-1,3-dioxo-1H,3H-benzo[de]isoquinolin-2-yl]-acetic acid(0.1 mM) at 0.1 mM concentration; type: functional
Procedure, shortened: (§1)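 Rat lens aldose reductase was desalted into 0.1 M phosphate (pH 7.4). The enzyme was preincubated 5 min with the reversible inhibitor, then the iodoacetamide label was added for a further 5 min. Unreacted reagent was removed by desalting into buffer with 10 mM 2-mercaptoethanol, BSA was added, and residual activity was read by NADPH loss at 340 nm. Runs were at least triplicate and averaged.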

[4] = target: Aldo-keto reductase family 1 member B1 (Rattus norvegicus) (UniProt P07943); experiment: Protection by the compound of irreversible inhibition of Rat Lens Aldose reductase by [5-(2-Iodo-acetyl)-1,3-dioxo-1H,3H-benzo[de]isoquinolin-2-yl]-acetic acid(0.1 mM) at 1 mM concentration; type: functional; procedure, shortened: as §1
[5] = target: Aldo-keto reductase family 1 member B1 (Rattus norvegicus) (UniProt P07943); experiment: Protection by the compound of irreversible inhibition of Rat Lens Aldose reductase by [5-(2-Iodo-acetyl)-1,3-dioxo-1H,3H-benzo[de]isoquinolin-2-yl]-acetic acid(0.01 mM) at 0.01 mM concentration; type: functional; procedure, shortened: as §1
[6] = target: Aldo-keto reductase family 1 member B1 (Rattus norvegicus) (UniProt P07943); experiment: Protection by the compound of irreversible inhibition of Rat Lens Aldose reductase by [5-(2-Iodo-acetyl)-1,3-dioxo-1H,3H-benzo[de]isoquinolin-2-yl]-acetic acid(0.01 mM) at 0.1 mM concentration; type: functional; procedure, shortened: as §1
[7] = target: Aldo-keto reductase family 1 member B1 (Rattus norvegicus) (UniProt P07943); experiment: Protection by the compound of irreversible inhibition of Rat Lens Aldose reductase by [5-(2-Iodo-acetyl)-1,3-dioxo-1H,3H-benzo[de]isoquinolin-2-yl]-acetic acid(0.01 mM) at 1 mM concentration; type: functional; procedure, shortened: as §1
[8] = target: Aldo-keto reductase family 1 member B1 (Rattus norvegicus) (UniProt P07943); experiment: Protection by the compound of irreversible inhibition of Rat Lens Aldose reductase by [5-(2-Iodo-acetyl)-1,3-dioxo-1H,3H-benzo[de]isoquinolin-2-yl]-acetic acid(0.1 mM) at 0.01 mM concentration; type: functional; procedure, shortened: as §1
[9] = Ratio of IC50(RKALR) vs IC50(RLAR)
[10] = test system: Aldehyde reductase AKR1A1 (Rattus norvegicus); experiment: Compound was evaluated for irreversible inhibition of Rat kidney Aldehyde reductase (RKALR) at 10e-4 M

inhibition [1]: 89%
Structure (SMILES): O=C(O)CN1C(=O)c2cccc3cc(C(=O)CI)cc(c23)C1=O

IC50 [2]: 640 nM | Protection [3]: 19% | Protection [4]: 39% | Protection [5]: 11% | Protection [6]: 43% | Protection [7]: 100% | Protection [8]: 17% | Ratio [9]: 10
Structure (SMILES): CC(=O)Nc1cc2c3c(cccc3c1)C(=O)N(CC(=O)O)C2=O

inhibition [10]: 0%
Structure (SMILES): O=C(O)CN1C(=O)c2cccc3cc(N=C=S)cc(c23)C1=O

IC50 [2]: 600 nM | inhibition [1]: 46% | Ratio [9]: 13 Ratio
Structure (SMILES): O=C(O)CN1C(=O)c2cccc3cc(NC(=O)CBr)cc(c23)C1=O
